Measurements taken from ChEMBL document CHEMBL1123079, “Synthesis and biological activity of a novel adenosine analogue, 3-beta-D-ribofuranosylthieno[2,3-d]pyrimidin-4-one” (1985).

Experiments:
L1210 [1] = experiment: The concentration required to inhibit the growth of L-1210 leukemic cells was evaluated; 1E-3 to 1E-4; assay type: functional, cell-based; conditions: Mus musculus
L1210 [2] = experiment: The concentration requiredi (cytidine+2'deoxycytidine) to inhibit the growth of L-1210 leukemic cells was evaluated; assay type: functional, cell-based; conditions: Mus musculus
L1210 [3] = experiment: The compound was tested for inhibition of L-1210 leukemic cell growth at 10 e-4 M; assay type: functional, Mus musculus; design: scale not given: the % may be the effect or the level left
How it was run: (§1)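 Murine L-1210 leukemic cells were grown in static suspension culture in Fischer's medium. Test compound was added at 5 × 10^-5 or 10^-4 M alone. Initial growth rate is the rate of increase in cell number over the first 24 h of incubation, expressed as % of untreated control. Values are mean (±SD), n = 5.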

L1210 [4] = experiment: The compound was tested for inhibition of L-1210 leukemic cell growth at 10 e-4 M along with 10e-5 M adenine.; assay type: functional, Mus musculus; design: scale not given: the % may be the effect or the level left
How it was run: (§2)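 Static suspension cultures of murine L-1210 leukemic cells were grown in Fischer's medium with test compound at 10^-4 M plus 10^-5 M adenine or 10^-5 M adenosine. Read-out was the initial growth rate, the increase in cell number during the first 24 h of incubation, relative to untreated control cells (%).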

L1210 [5] = experiment: The compound was tested for inhibition of L-1210 leukemic cell growth at 5 x 10 e-5 M; assay type: functional, Mus musculus; design: scale not given: the % may be the effect or the level left; how it was run: as §1
L1210 [6] = experiment: The compound was tested for inhibition of L-1210 leukemic cell growth at 5 x 10 e-5 M along with 10e-5 M adenosine.; assay type: functional, Mus musculus; design: scale not given: the % may be the effect or the level left
How it was run: (§3)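 L-1210 cells were held in static suspension in Fischer's medium with test compound at 5 × 10^-5 M plus either 10^-5 M adenine or 10^-5 M adenosine. Cell numbers were counted, and the rate of increase over the first 24 h was taken as the initial growth rate, given as % of untreated control. Values are means, n = 2.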

L1210 [7] = experiment: The compound was tested for inhibition of L-1210 leukemic cell growth at 5 x 10 e-5 M along with 10e-5 M adenine.; assay type: functional, Mus musculus; design: scale not given: the % may be the effect or the level left; how it was run: as §3
L1210 [8] = experiment: The compound was tested for inhibition of L-1210 leukemic cell growth at 10 e-4 M along with 10e-5 M adenosine.; assay type: functional, Mus musculus; design: scale not given: the % may be the effect or the level left; how it was run: as §2
L1210 [9] = experiment: The concentration required to inhibit the growth of L-1210 leukemic cells was evaluated; 1E-4 to 5E-4; assay type: functional, cell-based; conditions: Mus musculus
L1210 [10] = experiment: The concentration required to inhibit the growth of L-1210 leukemic cells was evaluated; 1E-4 to 1E-5; assay type: functional, cell-based; conditions: Mus musculus
L1210 [11] = experiment: The concentration required (hypoxanthine+uridine) to inhibit the growth of L-1210 leukemic cells was evaluated; 2E-4 to 2E-5; assay type: functional, cell-based; conditions: Mus musculus

Structure (SMILES): Nc1ccn([C@@H]2O[C@H](CO)[C@@H](O)[C@H]2O)c(=O)n1
- Concentration (L1210 [1]): 1 mM
- Concentration (L1210 [2]): 100 µM

Structure (SMILES): O=c1c2ccsc2ncn1C1O[C@H](CO)[C@@H](O)[C@H]1O (some centres not stated)
- Control (L1210 [3]): 16%
- Control (L1210 [4]): 25%
- Control (L1210 [5]): 32%
- Control (L1210 [6]): 57%
- Control (L1210 [7]): 52%
- Control (L1210 [8]): 50%

Structure (SMILES): O=c1ccn([C@@H]2O[C@H](CO)[C@@H](O)[C@H]2O)c(=O)[nH]1
- Concentration (L1210 [1]): 1 mM

Structure (SMILES): Nc1ccn([C@H]2C[C@H](O)[C@@H](CO)O2)c(=O)n1
- Concentration (L1210 [9]): 100 µM

Structure (SMILES): Cc1cn([C@H]2C[C@H](O)[C@@H](CO)O2)c(=O)[nH]c1=O
- Concentration (L1210 [10]): 100 µM
- Concentration (L1210 [11]): 200 µM
